Results from ChEMBL document CHEMBL3085726, “Tumor-targeting with novel non-benzoyl 6-substituted straight chain pyrrolo[2,3-d]pyrimidine antifolates via cellular uptake by folate receptor α and inhibition of de novo purine nucleotide biosynthesis” (J Med Chem, 2013).
Active and inactive are the calls of the source. The rule behind the calls is not given here.

How the values were obtained:
[1] = molecular target: Folate receptor alpha (Homo sapiens) (UniProt P15328); assay: Displacement of [3H]-folic acid from human folate receptor-alpha expressed in Chinese hamster RT16 cells after 15 mins; format: cell-based
Method in brief: (§1)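 Cells (~1.6x10^6) rinsed with DPBS, then acidic buffer (10 mM sodium acetate, 150 mM NaCl, pH 3.5) to strip bound folate. Washed with ice-cold HEPES-buffered saline, pH 7.4. Incubated 15 min at 0°C with [3H]folic acid (50 nM, 0.5 Ci/mmol) plus a range of unlabeled ligand concentrations. Bound label normalized to protein (pmol/mg). […] Triplicate.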

[2] = molecular target: Folate receptor beta (Homo sapiens) (UniProt P14207); assay: Displacement of [3H]-folic acid from human folate receptor-beta expressed in Chinese hamster D4 cells after 15 mins; format: cell-based; method in brief: as §1
R2 = assay: Growth inhibition of Chinese hamster R2 cells expressing human PCFT4 after 96 hrs by CellTiter-blue assay; format: functional, cell-based, Cricetulus griseus; conditions: R2, 96 h
[3] = Growth inhibition of Chinese hamster R2(VC) cells after 96 hrs by CellTiter-blue assay; conditions: Cricetulus griseus
[4] = molecular target: T1, Dihydrofolate reductase (Homo sapiens) (UniProt P00374); assay: Inhibition of recombinant DHFR (unknown origin)
T1 sequence (whole entry): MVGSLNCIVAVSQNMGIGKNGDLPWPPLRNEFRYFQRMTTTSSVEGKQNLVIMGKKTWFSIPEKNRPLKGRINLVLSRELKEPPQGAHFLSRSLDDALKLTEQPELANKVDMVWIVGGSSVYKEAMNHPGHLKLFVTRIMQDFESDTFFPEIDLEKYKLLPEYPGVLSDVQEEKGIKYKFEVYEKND

KB [5] = assay: Growth inhibition of human KB cells by CellTiter Blue fluorescence dye-based assay in presence of adenosine and AICA; format: functional, cell-based
Method in brief: (§2)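 KB cells in complete folate-free RPMI 1640 with 2 nM leucovorin were exposed to a drug concentration range. Co-additions were adenosine (60 μM), thymidine (10 μM), both together, or AICA (320 μM). Cell density was read by CellTiter Blue fluorescence and normalized to drug-free cells. Data are representative of triplicate experiments.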

KB [6] = assay: Growth inhibition of human KB cells expressing human RFC/FRalpha/PCFT after 96 hrs by CellTiter-blue assay in presence of folic acid; format: functional, cell-based
[7] = Growth inhibition of Chinese hamster MTXRII-OuaR2-4 cells after 96 hrs by CellTiter-blue assay; conditions: Cricetulus griseus
[8] = Growth inhibition of Chinese hamster D4 cells after 96 hrs by CellTiter-blue assay in presence of folic acid; format: functional, cell-based; conditions: Cricetulus griseus, D4, 96 h
[9] = Growth inhibition of Chinese hamster RT16 cells after 96 hrs by CellTiter-blue assay in presence of folic acid; format: functional, cell-based; conditions: Cricetulus griseus, RT16, 96 h
Method in brief: (§3)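 RT16 cells were first kept 3 days in folate-free RPMI. Cells were exposed to a drug concentration range with or without 200 nM folic acid to block FR uptake. After 96 h, CellTiter-blue fluorescence was read.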

[10] = Growth inhibition of Chinese hamster RT16 cells after 96 hrs by CellTiter-blue assay; format: functional, cell-based; conditions: Cricetulus griseus, RT16, 96 h; method in brief: as §3
[11] = molecular target: T2, Trifunctional purine biosynthetic protein adenosine-3 (Homo sapiens, UniProt P22102); assay: In situ inhibition of GRAFTase in human KB cells assessed as incorporation of [14C]-glycine into [14C]-formyl GAR preincubated for 30 mins followed by [14C]-glycine addition measured after 15 hrs
T2 sequence (P22102 whole entry): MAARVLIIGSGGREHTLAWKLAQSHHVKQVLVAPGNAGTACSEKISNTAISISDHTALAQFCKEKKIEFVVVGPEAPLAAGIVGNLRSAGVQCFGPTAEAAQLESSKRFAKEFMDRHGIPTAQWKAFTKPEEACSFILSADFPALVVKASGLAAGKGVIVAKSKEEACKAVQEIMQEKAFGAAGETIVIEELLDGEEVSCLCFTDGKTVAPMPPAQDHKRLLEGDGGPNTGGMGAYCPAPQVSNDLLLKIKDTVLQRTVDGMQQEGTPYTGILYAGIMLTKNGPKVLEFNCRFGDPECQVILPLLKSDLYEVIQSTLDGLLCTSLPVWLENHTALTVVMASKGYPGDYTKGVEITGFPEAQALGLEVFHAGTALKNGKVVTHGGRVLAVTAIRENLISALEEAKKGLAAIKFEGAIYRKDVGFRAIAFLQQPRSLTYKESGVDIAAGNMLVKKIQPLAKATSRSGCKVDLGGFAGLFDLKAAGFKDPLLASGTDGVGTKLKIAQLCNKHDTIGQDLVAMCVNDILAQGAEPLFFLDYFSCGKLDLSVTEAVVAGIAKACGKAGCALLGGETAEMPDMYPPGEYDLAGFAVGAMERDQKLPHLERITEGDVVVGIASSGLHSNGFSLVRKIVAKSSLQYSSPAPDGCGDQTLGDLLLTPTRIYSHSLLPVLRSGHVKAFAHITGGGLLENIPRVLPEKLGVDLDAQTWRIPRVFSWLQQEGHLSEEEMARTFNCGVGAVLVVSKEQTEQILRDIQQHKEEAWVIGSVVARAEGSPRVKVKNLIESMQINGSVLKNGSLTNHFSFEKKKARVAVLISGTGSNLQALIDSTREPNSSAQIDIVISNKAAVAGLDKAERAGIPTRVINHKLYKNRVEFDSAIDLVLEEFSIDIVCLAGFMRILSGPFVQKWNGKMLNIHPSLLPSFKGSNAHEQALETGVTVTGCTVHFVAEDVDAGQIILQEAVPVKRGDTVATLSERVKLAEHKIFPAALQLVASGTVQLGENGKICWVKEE

KB [12] = assay: Growth inhibition of human KB cells by CellTiter Blue fluorescence dye-based assay in presence of thymidine; format: functional, cell-based; method in brief: as §2
[13] = molecular target: Thymidylate synthase (Homo sapiens) (UniProt P04818); assay: Inhibition of recombinant TS (unknown origin)
KB [14] = assay: Growth inhibition of human KB cells expressing human RFC/FRalpha/PCFT after 96 hrs by CellTiter-blue assay; format: functional, cell-based
[15] = Growth inhibition of Chinese hamster D4 cells after 96 hrs by CellTiter-blue assay; format: functional, cell-based; conditions: Cricetulus griseus, D4, 96 h
[16] = Growth inhibition of Chinese hamster PC43-10 cells after 96 hrs by CellTiter-blue assay; format: functional, cell-based; conditions: Cricetulus griseus, PC43-10, 96 h

Chain of Folate receptor beta (Homo sapiens) (P14207 17-230 limits assumed): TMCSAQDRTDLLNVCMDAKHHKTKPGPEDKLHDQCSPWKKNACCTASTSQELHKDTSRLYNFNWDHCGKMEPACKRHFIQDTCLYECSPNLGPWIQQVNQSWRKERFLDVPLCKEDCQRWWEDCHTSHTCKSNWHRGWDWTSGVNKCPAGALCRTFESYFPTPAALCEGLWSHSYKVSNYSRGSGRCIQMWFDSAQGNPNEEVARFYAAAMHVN
Chain of Thymidylate synthase (Homo sapiens) (P04818 2-313 limits assumed): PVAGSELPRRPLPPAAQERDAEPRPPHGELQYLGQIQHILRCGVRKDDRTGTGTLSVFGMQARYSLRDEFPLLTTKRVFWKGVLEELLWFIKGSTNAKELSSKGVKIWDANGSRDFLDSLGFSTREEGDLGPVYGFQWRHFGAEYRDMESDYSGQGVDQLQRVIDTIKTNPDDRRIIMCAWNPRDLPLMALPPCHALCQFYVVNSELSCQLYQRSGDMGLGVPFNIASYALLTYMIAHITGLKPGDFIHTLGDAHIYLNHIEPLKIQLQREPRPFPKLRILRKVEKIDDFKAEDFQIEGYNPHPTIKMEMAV
Chain of Folate receptor alpha (Homo sapiens) (P15328 25-234 limits assumed): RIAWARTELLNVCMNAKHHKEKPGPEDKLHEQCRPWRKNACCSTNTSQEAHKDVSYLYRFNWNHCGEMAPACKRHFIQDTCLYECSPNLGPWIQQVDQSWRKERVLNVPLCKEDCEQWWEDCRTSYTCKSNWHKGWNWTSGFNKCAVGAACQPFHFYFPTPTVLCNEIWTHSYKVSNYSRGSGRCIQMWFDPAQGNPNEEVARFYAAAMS

Nc1nc(=O)c2nc(CNc3ccc(C(=O)N[C@@H](CCC(=O)O)C(=O)O)cc3)cnc2[nH]1
inhibition [1]: Active
inhibition [2]: Active

Nc1nc2[nH]c(CCCCCCc3ccc(C(=O)N[C@@H](CCC(=O)O)C(=O)O)cc3)cc2c(=O)[nH]1
IC50 (R2): > 1000 nM
IC50 [3]: > 1000 nM

Cc1nc(=O)c2cc(CN(C)c3ccc(C(=O)N[C@@H](CCC(=O)O)C(=O)O)s3)ccc2[nH]1 [RALTITREXED]
IC50 [3]: > 1000 nM

Nc1nc2[nH]c(CCCCCc3ccc(C(=O)N[C@@H](CCC(=O)O)C(=O)O)cc3)cc2c(=O)[nH]1
IC50 (R2): > 1000 nM
IC50 [3]: > 1000 nM

Nc1nc2[nH]c(CCCCCCCCC(=O)N[C@@H](CCC(=O)O)C(=O)O)cc2c(=O)[nH]1
IC50 (R2): > 1000 nM
inhibition [4]: inactive
growth inhibition (GI) (KB [5]): inactive
IC50 (KB [6]): > 1000 nM
inhibition [1]: Active
IC50 [7]: > 1000 nM
IC50 [8]: > 1000 nM
IC50 [9]: > 10000 nM
IC50 [10]: 12.3 nM
IC50 [11]: 9.62 nM
growth inhibition (GI) (KB [12]): Active
inhibition [13]: inactive
inhibition [2]: Active
IC50 (KB [14]): 1.48 nM
IC50 [3]: > 1000 nM
IC50 [15]: 3.99 nM
IC50 [16]: > 1000 nM

Nc1nc2[nH]c(CCCCCCCC(=O)N[C@@H](CCC(=O)O)C(=O)O)cc2c(=O)[nH]1
IC50 (R2): > 1000 nM
inhibition [4]: inactive
growth inhibition (GI) (KB [5]): inactive
IC50 (KB [6]): > 1000 nM
inhibition [1]: Active
IC50 [7]: > 1000 nM
IC50 [8]: > 1000 nM
IC50 [9]: > 1000 nM
IC50 [10]: 8.54 nM
IC50 [11]: 5.49 nM
growth inhibition (GI) (KB [12]): Active
inhibition [13]: inactive
inhibition [2]: Active
IC50 (KB [14]): 1.1 nM
IC50 [3]: > 1000 nM
IC50 [15]: 0.87 nM
IC50 [16]: > 1000 nM

Nc1nc2c(c(=O)[nH]1)C[C@@H](CCc1ccc(C(=O)N[C@@H](CCC(=O)O)C(=O)O)cc1)CN2 [LOMETREXOL]
IC50 [3]: > 1000 nM

Nc1nc2[nH]c(CCCCCCC(=O)O)cc2c(=O)[nH]1
IC50 (R2): > 1000 nM
IC50 (KB [6]): > 1000 nM
IC50 [7]: > 1000 nM
IC50 [8]: > 1000 nM
IC50 [9]: > 1000 nM
IC50 [10]: > 1000 nM
IC50 (KB [14]): > 1000 nM
IC50 [3]: > 1000 nM
IC50 [15]: > 1000 nM
IC50 [16]: > 1000 nM

Nc1nc2[nH]c(CCCCCCCCC(=O)O)cc2c(=O)[nH]1
IC50 (R2): > 1000 nM
IC50 (KB [6]): > 1000 nM
inhibition [1]: Active
IC50 [7]: > 1000 nM
IC50 [8]: > 1000 nM
IC50 [9]: > 100 nM
IC50 [10]: > 10000 nM
inhibition [2]: inactive
IC50 (KB [14]): > 1000 nM
IC50 [3]: > 1000 nM
IC50 [15]: > 1000 nM
IC50 [16]: > 1000 nM

Nc1nc2[nH]c(CCCCc3ccc(C(=O)N[C@@H](CCC(=O)O)C(=O)O)cc3)cc2c(=O)[nH]1
IC50 [3]: > 1000 nM

Nc1nc2[nH]c(CCCCCC(=O)O)cc2c(=O)[nH]1
IC50 (R2): > 1000 nM
IC50 (KB [6]): > 1000 nM
IC50 [7]: > 1000 nM
IC50 [8]: > 1000 nM
IC50 [9]: > 1000 nM
IC50 [10]: > 1000 nM
IC50 (KB [14]): > 1000 nM
IC50 [3]: > 1000 nM
IC50 [15]: > 1000 nM
IC50 [16]: > 1000 nM

CN(Cc1cnc2nc(N)nc(N)c2n1)c1ccc(C(=O)N[C@@H](CCC(=O)O)C(=O)O)cc1 [METHOTREXATE]
IC50 [3]: > 1000 nM

C#CCC(Cc1cnc2nc(N)nc(N)c2n1)c1ccc(C(=O)N[C@@H](CCC(=O)O)C(=O)O)cc1 (mixture of isomers) [PRALATREXATE]
IC50 (R2): 57 nM
IC50 (KB [6]): 1.94 nM
IC50 [7]: 819 nM
IC50 [9]: > 1000 nM
IC50 [10]: 168 nM
IC50 (KB [14]): 0.47 nM
IC50 [3]: > 1000 nM
IC50 [16]: 0.69 nM

Nc1nc2[nH]c(CCCCCC(=O)N[C@@H](CCC(=O)O)C(=O)O)cc2c(=O)[nH]1
IC50 (R2): > 1000 nM
IC50 (KB [6]): > 10000 nM
inhibition [1]: Active
IC50 [7]: > 1000 nM
IC50 [8]: > 1000 nM
IC50 [9]: > 1000 nM
IC50 [10]: > 1000 nM
inhibition [2]: Active
IC50 (KB [14]): 200 nM
IC50 [3]: > 1000 nM
IC50 [15]: 214 nM
IC50 [16]: > 1000 nM

Nc1nc2[nH]c(CCCCCCCC(=O)O)cc2c(=O)[nH]1
IC50 (R2): > 1000 nM
IC50 (KB [6]): > 1000 nM
IC50 [7]: > 1000 nM
IC50 [8]: > 1000 nM
IC50 [9]: > 1000 nM
IC50 [10]: > 1000 nM
IC50 (KB [14]): > 1000 nM
IC50 [3]: > 1000 nM
IC50 [15]: > 1000 nM
IC50 [16]: > 1000 nM

Nc1nc2[nH]c(CCCc3ccc(C(=O)N[C@@H](CCC(=O)O)C(=O)O)cc3)cc2c(=O)[nH]1
IC50 [3]: > 1000 nM

Nc1nc2[nH]c(CCCCCCC(=O)N[C@@H](CCC(=O)O)C(=O)O)cc2c(=O)[nH]1
IC50 (R2): > 1000 nM
inhibition [4]: inactive
growth inhibition (GI) (KB [5]): inactive
IC50 (KB [6]): > 1000 nM
inhibition [1]: Active
IC50 [7]: > 1000 nM
IC50 [8]: > 1000 nM
IC50 [9]: > 1000 nM
IC50 [10]: 47.1 nM
IC50 [11]: 2.89 nM
growth inhibition (GI) (KB [12]): Active
inhibition [13]: inactive
inhibition [2]: Active
IC50 (KB [14]): 7.9 nM
IC50 [3]: > 1000 nM
IC50 [15]: 10.6 nM
IC50 [16]: > 1000 nM
